Reference: ChEMBL document CHEMBL4184239, “Therapeutic effects of isothiocyanate prodrugs on rheumatoid arthritis” (Bioorg Med Chem Lett, 2018)
Each block holds one molecule with its values, some of them ahead of it. Calls of active or inactive are those of the source. No cut-off for these calls is given here.

What was measured:
in vivo = conditions: rat
clinical = conditions: human, in vivo
Rattus norvegicus [1] = assay: Anti-inflammatory activity in Wistar rat model of Freund's complete adjuvant-induced rheumatoid arthritis model assessed as reduction in paw swelling at 1 mg/kg, po dosed every day from day 16 after initial inflammation and measured after 10 days; format: functional, organism-based
Method in brief: (§1)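 Wistar rats with Freund's complete adjuvant-induced arthritis, 30 randomized into 5 groups; oral daily dosing from day 16 after initial inflammation, reference 1 mg/kg, test 10, 20, 40 mg/kg; paw swelling degree tracked over days; P < .05 vs model group.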

Rattus norvegicus [2] = assay: Anti-inflammatory activity in Wistar rat model of Freund's complete adjuvant-induced rheumatoid arthritis model assessed as reduction in paw swelling at 1 mg/kg, po dosed every day from day 16 after initial inflammation; format: functional, organism-based
Method in brief: as §1

Rattus norvegicus [3] = assay: Toxicity in Wistar rat model of Freund's complete adjuvant-induced rheumatoid arthritis model assessed as increase in body weight at 20 mg/kg, po dosed every day from day 16 after initial inflammation (reference value: 84.6 g); format: organism-based; conditions: in vivo
Rattus norvegicus [4] = assay: Anti-inflammatory activity in Wistar rat model of Freund's complete adjuvant-induced rheumatoid arthritis model assessed as reduction in paw swelling at 10 to 40 mg/kg, po dosed every day from day 16 after initial inflammation; format: functional, organism-based
Method in brief: as §1

[5] = Half life in mouse plasma by HPLC method; format: ADME, cell-free
Rattus norvegicus [6] = assay: Toxicity in Wistar rat model of Freund's complete adjuvant-induced rheumatoid arthritis model assessed as increase in body weight at 10 mg/kg, po dosed every day from day 16 after initial inflammation (reference value: 84.6 g); format: organism-based; conditions: in vivo
Rattus norvegicus [7] = assay: Toxicity in Wistar rat model of Freund's complete adjuvant-induced rheumatoid arthritis model assessed as increase in body weight at 40 mg/kg, po dosed every day from day 16 after initial inflammation (reference value: 84.6 g); format: organism-based; conditions: in vivo
Mus musculus [8] = assay: Toxicity in Kunming white mouse assessed as survival at 200 mg/kg, po dosed everyday for 5 weeks; format: organism-based; conditions: in vivo, 840 h
Method in brief: (§2)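 Mice were dosed orally once daily at 200 mg/kg for 5 weeks alongside an untreated control group. Survival and body weight were recorded over the dosing period and compared with controls.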

[9] = Prodrug conversion in mouse plasma assessed as formation of 5-(4-isothiocyanatobutylthio)-1-phenyl-1H-tetrazole measured after 24 hrs by HPLC method; format: ADME, cell-free
[10] = Prodrug conversion in mouse plasma assessed as Tmax for formation of 5-(4-isothiocyanatobutylthio)-1-phenyl-1H-tetrazole measured after 24 hrs by HPLC method; format: ADME, cell-free
Mus musculus [11] = assay: Toxicity in Kunming white mouse assessed as effect on body weight at 200 mg/kg, po dosed everyday for 5 weeks measured from day 30 onwards; format: organism-based; conditions: in vivo, 840 h
Method in brief: as §2

Rattus norvegicus [12] = assay: Anti-inflammatory activity in Wistar rat model of Freund's complete adjuvant-induced rheumatoid arthritis model assessed as reduction in paw swelling at 10 to 20 mg/kg, po dosed every day from day 16 after initial inflammation and measured after 10 days; format: functional, organism-based
Method in brief: as §1

[13] = Stability in mouse plasma assessed as time duration for complete drug degradation by HPLC method; format: ADME, cell-free
Danio rerio [14] = organism: Danio rerio; assay: Potency index, ratio of dexamethasone to test compound anti-inflammatory activity in EGFP transgenic Zebrafish model of neutrophil inflammation assessed as reduction in number of neutrophil migration incubated for 3 hrs by stereofluorescence microscopy; format: functional
Rattus norvegicus [15] = assay: Anti-inflammatory activity in Wistar rat model of Freund's complete adjuvant-induced rheumatoid arthritis model assessed as reduction in paw swelling at 10 mg/kg, po dosed every day from day 16 after initial inflammation and measured after 10 days; format: functional, organism-based
Method in brief: as §1

Rattus norvegicus [16] = assay: Anti-inflammatory activity in Sprague-Dawley rat model of carrageenan-induced paw edema assessed as reduction in hind paw volume at 10 to 50 mg/kg, po dosed for 2 times at 6 hrs after carrageenan injection measured after 8 to 10 hrs; format: functional, organism-based; conditions: in the assay text read “at 2 and 6 hrs” for “at 6 hrs”
Method in brief: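 Sprague-Dawley rats, 30 randomized into 5 groups (6 per group); oral dosing twice, at 2 h and 6 h after finishing carrageenan injection into paw; reference 5 mg/kg, test 10, 20, 50 mg/kg; swelling followed over time (to 10 h); significance vs model group.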

Danio rerio [17] = organism: Danio rerio; assay: Anti-inflammatory activity in EGFP transgenic Zebrafish model of neutrophil inflammation assessed as reduction in number of neutrophil migration at 0.5 ug/ml incubated for 3 hrs by stereofluorescence microscopy; format: functional, organism-based
Method in brief: (§3)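 72 h post-fertilization EGFP transgenic zebrafish, 24 larvae split into 4 groups (vehicle control, reference, two test articles); compound added to culture wells for 3 h; migrating neutrophils counted; P vs control by statistical comparison.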

[18] = Stability in HEPES buffer at pH 4.4 measured within 24 hrs by HPLC method; format: physicochemical; conditions: pH 4.4, 24 h
Method in brief: (§4)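 Prodrug incubated in HEPES buffer at pH 4.4 or pH 7.4; concentrations of prodrug and released isothiocyanate followed over time (up to 24 h and beyond) to build concentration–time curves.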

Danio rerio [19] = organism: Danio rerio; assay: Anti-inflammatory activity in EGFP transgenic Zebrafish model of neutrophil inflammation assessed as reduction in number of neutrophil migration at 30 ug/ml incubated for 3 hrs by stereofluorescence microscopy; format: functional, organism-based
Method in brief: as §3

[20] = Prodrug conversion in mouse plasma assessed as formation of 1-isothiocyanato-4-(methylsulfinyl)butane measured after 24 hrs by HPLC method; format: ADME, cell-free
Danio rerio [21] = organism: Danio rerio; assay: Anti-inflammatory activity in EGFP transgenic Zebrafish model of neutrophil inflammation assessed as reduction in number of neutrophil migration at 5 ug/ml incubated for 3 hrs by stereofluorescence microscopy; format: functional, organism-based
Method in brief: as §3

[22] = Prodrug conversion in mouse plasma assessed as Tmax for formation of 1-isothiocyanato-4-(methylsulfinyl)butane measured after 24 hrs by HPLC method; format: ADME, cell-free
[23] = Drug level in mouse plasma treated with 2-(2-(2-(dimethylamino)ethoxy)ethoxy)ethyl 4-(1-phenyl-1H-tetrazol-5-ylthio)butylcarbamodithioate assessed as active compound formation measured after 24 hrs by HPLC method; format: ADME, cell-free
[24] = Drug level in HEPES buffer at pH 7.4 treated with 2-(2-(2-(dimethylamino)ethoxy)ethoxy)ethyl 4-(1-phenyl-1H-tetrazol-5-ylthio)butylcarbamodithioate assessed as active compound formation measured during 2 to 30 hrs by HPLC method; format: physicochemical
Method in brief: as §4

[25] = Drug level in HEPES buffer at pH 7.4 treated with 2-(2-(2-(dimethylamino)ethoxy)ethoxy)ethyl 4-(1-phenyl-1H-tetrazol-5-ylthio)butylcarbamodithioate assessed as active compound formation measured at 2 hrs by HPLC method; format: physicochemical; conditions: pH 7.4, 2 h
Method in brief: as §4

SMILES: C[S+]([O-])CCCCN=C=S (stereo not given) [SULFORAPHANE]
half-life (in vivo): 2.2 h
half-life (clinical): 1.77 h

SMILES: CN(Cc1cnc2nc(N)nc(N)c2n1)c1ccc(C(=O)N[C@@H](CCC(=O)O)C(=O)O)cc1
Activity (Rattus norvegicus [1]): Active
Activity (Rattus norvegicus [2]): Active

SMILES: CN(C)CCOCCOCCSC(=S)NCCCCSc1nnnn1-c1ccccc1
Activity (Rattus norvegicus [3]): 70.8 g
Activity (Rattus norvegicus [4]): Active
half-life [5]: 6 h
Activity (Rattus norvegicus [6]): 80.8 g
Activity (Rattus norvegicus [7]): 58.2 g
Activity (Mus musculus [8]): Non-Toxic
Drug metabolism [9]: Metabolite_Detected
Tmax [10]: 2 h
Activity (Mus musculus [11]): Non-Toxic
Activity (Rattus norvegicus [12]): Active
Time [13]: 10 h
Ratio (Danio rerio [14]): 300
Activity (Rattus norvegicus [15]): Active
Activity (Rattus norvegicus [16]): Active
Activity (Danio rerio [17]): Active
Stability [18]: Stable

SMILES: C[C@@H]1C[C@H]2[C@@H]3CCC4=CC(=O)C=C[C@]4(C)[C@@]3(F)[C@@H](O)C[C@]2(C)[C@@]1(O)C(=O)CO
Activity (Danio rerio [19]): Active

half-life [5]: 6 h
Drug metabolism [20]: Metabolite_Detected
Time [13]: 24 h
Tmax [22]: 2 h
Stability [18]: Stable
SMILES: CN(C)CCOCCOCCSC(=S)NCCCC[S+](C)[O-] (stereo not given)
Activity (Danio rerio [21]): Active

Drug uptake [23]: Active
Drug uptake [24]: Active
Drug uptake [25]: Active
SMILES: S=C=NCCCCSc1nnnn1-c1ccccc1
